The text below walks through data of ChEMBL document CHEMBL5149991 (J Med Chem, 2021).

A value given as a limit tells only on which side of the number the result lay.

Data set [1] concerns the target T1, Histamine H2 receptor (Homo sapiens, UniProt P25021). The experiment in a line: Displacement of [3H]UR-DE257 from human histamine H2 receptor stably expressed in baculovirus infected Sf9 cell membrane co-expressing RG-Salpha S incubated for 60 mins by scintillation counting analysis. Format: cell membranes. (Loss of bound radioactivity is the signal in a displacement assay; it reports binding, not function.)

For data set [2], the target named is D(2) dopamine receptor (Homo sapiens, UniProt P14416). In words: Displacement of [3H]N-methylspiperone from human D2 long receptor stably expressed in HEK293T cells co-expressing luciferase and CEK incubated for 140 mins by radioligand competition binding based assay. Format: cell-based.
Sequence of D(2) dopamine receptor (P14416 whole entry): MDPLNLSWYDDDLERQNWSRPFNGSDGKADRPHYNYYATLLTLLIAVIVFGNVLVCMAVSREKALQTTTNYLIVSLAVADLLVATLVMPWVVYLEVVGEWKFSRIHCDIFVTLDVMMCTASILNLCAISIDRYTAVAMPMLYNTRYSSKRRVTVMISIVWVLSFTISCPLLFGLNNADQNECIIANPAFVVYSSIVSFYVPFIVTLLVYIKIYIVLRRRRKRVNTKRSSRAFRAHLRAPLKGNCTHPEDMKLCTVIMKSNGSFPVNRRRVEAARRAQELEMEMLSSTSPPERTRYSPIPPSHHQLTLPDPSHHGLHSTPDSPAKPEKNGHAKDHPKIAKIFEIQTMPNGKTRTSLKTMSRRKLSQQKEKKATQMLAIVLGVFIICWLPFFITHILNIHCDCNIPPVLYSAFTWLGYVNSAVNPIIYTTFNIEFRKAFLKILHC
In data set [3] the target is T1, Histamine H2 receptor. In words: Agonist activity at human histamine H2 receptor stably expressed in HEK293T cells co-expressing NlucN-mGs/hH2R-NlucC assessed as induction of mini-Gs protein recruitment using furimazine as substrate measured for 45 mins by luminescence assay.
Data set [4] deals with T2, Muscarinic acetylcholine receptor M1 (Homo sapiens, UniProt P11229).
T2 sequence (P11229 whole entry): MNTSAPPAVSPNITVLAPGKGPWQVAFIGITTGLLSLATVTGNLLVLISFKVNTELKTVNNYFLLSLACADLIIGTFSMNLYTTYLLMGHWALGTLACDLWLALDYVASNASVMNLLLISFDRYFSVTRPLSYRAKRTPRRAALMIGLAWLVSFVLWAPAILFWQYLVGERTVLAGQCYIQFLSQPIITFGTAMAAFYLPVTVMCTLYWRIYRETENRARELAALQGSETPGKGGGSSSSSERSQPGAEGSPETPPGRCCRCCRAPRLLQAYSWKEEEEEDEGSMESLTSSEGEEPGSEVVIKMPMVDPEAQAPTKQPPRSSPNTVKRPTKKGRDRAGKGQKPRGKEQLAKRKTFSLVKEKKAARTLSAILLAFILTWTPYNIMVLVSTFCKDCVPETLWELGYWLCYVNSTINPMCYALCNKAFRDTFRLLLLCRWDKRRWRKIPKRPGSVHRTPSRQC
The experiment in a line: Displacement of [3H]N-methylscopolamine from human muscarinic acetylcholine M1 receptor stably expressed in CHO cells by radioligand competition binding based analysis. Format: cell-based. Summed up: (§1)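 Whole CHO cells stably expressing hM1–hM5, competed against [3H]N-methylscopolamine. Kd/applied concentrations in nM: M1 0.17/0.2, M2 0.10/0.2, M3 0.12/0.2, M4 0.052/0.1, M5 0.20/0.3.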

Data set [5] concerns the target T1, Histamine H2 receptor. In words: Agonist activity at human histamine H2 receptor stably expressed in HEK293T cells co-expressing ARRB2 incubated for 60 mins by beta-arrestin2 recruitment assay. Format: functional, cell-based. (Arrestin recruitment assays detect the binding of arrestin to an activated receptor.)
The target of data set [6] is Muscarinic acetylcholine receptor M3 (Homo sapiens, UniProt P20309). The experiment in a line: Displacement of [3H]N-methylscopolamine from human muscarinic acetylcholine M3 receptor stably expressed in CHO cells by radioligand competition binding based analysis. Format: cell-based. Summed up: as §1
Sequence of Muscarinic acetylcholine receptor M3 (P20309 whole entry): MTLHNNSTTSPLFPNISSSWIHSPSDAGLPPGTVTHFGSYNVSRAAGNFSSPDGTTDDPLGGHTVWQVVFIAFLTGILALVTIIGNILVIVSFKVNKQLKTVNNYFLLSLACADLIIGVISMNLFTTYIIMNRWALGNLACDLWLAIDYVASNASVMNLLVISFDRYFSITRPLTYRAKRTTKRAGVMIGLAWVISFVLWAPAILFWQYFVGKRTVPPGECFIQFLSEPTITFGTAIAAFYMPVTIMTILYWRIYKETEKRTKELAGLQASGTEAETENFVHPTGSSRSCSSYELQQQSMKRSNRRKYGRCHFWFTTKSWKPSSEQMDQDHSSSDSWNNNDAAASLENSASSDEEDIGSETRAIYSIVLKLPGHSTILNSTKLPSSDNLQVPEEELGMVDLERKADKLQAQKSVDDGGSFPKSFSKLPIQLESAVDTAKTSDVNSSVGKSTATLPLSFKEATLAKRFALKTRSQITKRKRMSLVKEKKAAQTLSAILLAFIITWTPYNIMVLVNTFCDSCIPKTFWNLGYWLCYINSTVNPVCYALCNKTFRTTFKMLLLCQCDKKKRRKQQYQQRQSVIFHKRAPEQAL
The target of data set [7] is Histamine H2 receptor (Cavia porcellus, UniProt P47747). The experiment in a line: Agonist activity at guinea pig histamine H2 receptor stably transfected in HEK293T cells co-expressing NlucN-mGs/gpH2R-NlucC by mini-G protein recruitment assay. Format: functional, cell-based.
Sequence of Histamine H2 receptor (Cavia porcellus, UniProt P47747) (P47747 whole entry): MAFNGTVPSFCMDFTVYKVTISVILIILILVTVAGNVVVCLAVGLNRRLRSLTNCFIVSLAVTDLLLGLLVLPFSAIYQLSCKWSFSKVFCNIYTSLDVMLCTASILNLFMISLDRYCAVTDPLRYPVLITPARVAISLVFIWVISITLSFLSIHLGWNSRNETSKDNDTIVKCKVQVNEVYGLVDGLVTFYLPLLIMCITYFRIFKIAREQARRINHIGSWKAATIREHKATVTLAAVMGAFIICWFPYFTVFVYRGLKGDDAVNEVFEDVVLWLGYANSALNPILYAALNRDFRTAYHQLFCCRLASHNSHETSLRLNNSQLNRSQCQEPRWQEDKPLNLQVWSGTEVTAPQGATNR
Data set [8] is described as follows: Chemical stability in pH 7.4 buffer measured at 0 to 2 weeks by HPLC analysis. Format: physicochemical. The conditions noted are these: time 0-2 weeks.
The target in data set [9] is T1, Histamine H2 receptor. The experiment in a line: Agonist activity at human histamine H2 receptor stably expressed in baculovirus infected Sf9 cell membrane co-expressing RG-Salpha S incubated for 90 mins by [35S]GTPgammaS binding based liquid scintillation counting method. Format: functional, cell membranes.
Data set [10] deals with T3, D(3) dopamine receptor (Homo sapiens, UniProt P35462). In words: Agonist activity at human D3 receptor stably expressed in HEK293T cells co-expressing ElucN-betaarr2 hD3R-ElucC by beta-arrestin2 recruitment assay. Format: functional, cell-based.
T3 sequence (P35462 whole entry): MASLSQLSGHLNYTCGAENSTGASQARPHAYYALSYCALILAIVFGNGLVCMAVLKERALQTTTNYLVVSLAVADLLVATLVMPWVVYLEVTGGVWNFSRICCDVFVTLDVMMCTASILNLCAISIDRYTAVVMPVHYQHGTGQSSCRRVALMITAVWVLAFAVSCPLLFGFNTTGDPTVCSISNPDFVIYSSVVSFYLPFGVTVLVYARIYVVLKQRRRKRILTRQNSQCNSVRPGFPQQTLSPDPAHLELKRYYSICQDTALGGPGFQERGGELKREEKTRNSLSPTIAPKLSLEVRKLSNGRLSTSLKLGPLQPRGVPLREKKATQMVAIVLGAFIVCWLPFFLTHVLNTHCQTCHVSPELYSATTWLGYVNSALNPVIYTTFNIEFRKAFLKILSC
For data set [11], the target named is T3, D(3) dopamine receptor. The experiment in a line: Displacement of [3H]N-methylspiperone from human D3 receptor stably expressed in HEK293T cells co-expressing luciferase and CEK incubated for 140 mins by radioligand competition binding based assay. Format: cell-based.
The target of data set [12] is Histamine H2 receptor (Cavia porcellus) (UniProt P47747). In words: Agonist activity at guinea pig histamine H2 receptor stably transfected in HEK293T cells co-expressing NlucN-mGs/gpH2R-NlucC assessed as maximum efficacy at 100 uM by mini-G protein recruitment assay relative to histamine. Format: functional, cell-based.
Sequence of Histamine H2 receptor (Cavia porcellus) (P47747 whole entry): as the sequence (P47747 whole entry) above
Data set [13] shares this target. The experiment in a line: Agonist activity at histamine H2 receptor in spontaneous beating guinea pig right atrium assessed as increase in heart beat at 30 uM relative to histamine. As to conditions: Right cardiac atrium. Format: functional, tissue-based.

The Ki is the equilibrium dissociation constant of an inhibitor or competing ligand from its target. A high value points to weaker binding. One may read the EC50 as the concentration at which the effect is half-maximal. Broadly, the Kd is the constant that tells how readily two partners part at equilibrium. High values mean weaker binding, low ones tighter binding. For orientation: pKi means −log10 of the Ki, conventionally taken in molar units. A higher pKi goes with a low Ki. Usually Emax stands for the maximal effect, on the per cent scale that the assay sets.

T1 sequence (P25021 whole entry): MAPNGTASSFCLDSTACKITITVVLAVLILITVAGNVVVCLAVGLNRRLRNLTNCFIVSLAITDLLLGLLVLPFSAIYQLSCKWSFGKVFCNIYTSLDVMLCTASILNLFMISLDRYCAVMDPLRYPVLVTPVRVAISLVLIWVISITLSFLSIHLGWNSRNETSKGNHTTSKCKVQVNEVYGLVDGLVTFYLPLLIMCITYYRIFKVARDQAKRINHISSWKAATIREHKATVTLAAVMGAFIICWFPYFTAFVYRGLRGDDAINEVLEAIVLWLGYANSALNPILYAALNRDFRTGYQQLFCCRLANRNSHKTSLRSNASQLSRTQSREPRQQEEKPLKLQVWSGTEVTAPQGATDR

On to `CCCCCNC(=O)/N=C(\N)NCCCc1nnc(N)s1.O=C(O)C(F)(F)F.O=C(O)C(F)(F)F`, for which the Ki in [1] was 3.02 nM; in data set [2] it was 9550 nM. The EC50 in data set [3] is 5.75 nM; in data set [5] it was 234 nM; in data set [7], 4.37 nM; in [9] it was 25.7 nM. Besides, the results for the Kd in data set [4] and in data set [6] were 0.17 nM and 0.12 nM, respectively. Further, the pKi in data set [4] and in data set [6] was below 5 each time. Further, the Stability entry in data set [8] is given as “Stable”.
In data set [4], `CCCCCNC(=O)/N=C(\N)NCCCc1sc(N)nc1C` showed a Kd of 0.17 nM and a pKi below 5. In [6], this molecule had a Kd of 0.12 nM and a pKi below 5.
For the molecule `N/C(=N\C(=O)NCc1ccccc1)NCCCc1nnc(N)s1`, the EC50 in [10] is 1200 nM; in [7], 2.19 nM. Further, the Ki is 6310 nM in [2] and 2630 nM in data set [11]. Moreover, the equilibrium dissociation constant (Kd) in [4] is 0.17 nM; in data set [6], 0.12 nM. The pKi in data set [4] and in data set [6] was below 5 each time.
As to `C[C@@H](NC(=O)/N=C(\N)NCCCc1ncn[nH]1)c1ccccc1`, the EC50 was above 10000 nM in [10], 25.7 nM in data set [3], 324 nM in data set [5] and 16.2 nM in data set [7]. For the same molecule, the Ki in data set [1] is 53.7 nM; in data set [2] it was above 10000 nM; in data set [11], above 10000 nM. Further, the figures for the Emax in data set [12] and in data set [13] were 86% and 115%, respectively. Also, the Kd stood at 0.17 nM in data set [4] and 0.12 nM in [6]. The pKi in data set [4] and in [6] was below 5 each time.
